Test results taken from PubChem BioAssay.
Inconclusive results are not listed.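 The calls were made as follows, unless noted: active = RAM network inhibition above 8.4% in each of two replicates, 3 SD over the compound average; inconclusive = above 8.4% inhibition in only one replicate; inactive = 8.4% inhibition or less in each replicate.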

How the values were obtained:
[1] = OD615 S. cerevisiae growth inhibition, permissive medium, pilot counter-assay, permissive growth control for S. cerevisiae lifespan shortening project (AID 705;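 active = growth inhibition above 25% in both replicates, a cutoff set 3 SD above the mean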); conditions: OD615, 24 h, at 10 µM, stronger effect = higher value
In short: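 System: Engineered DeaD yeast | Buffer or medium: SC raffinose/galactose permissive medium | Doses: 10 µM single dose, 0.25% DMSO | Times: 24 h exposure, 30 °C | Measured by: OD615 turbidity read | Read-out: Yeast growth inhibition indicated by reduced 24 h OD615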

[2] = Restrictive medium S. cerevisiae growth inhibition, OD615, pilot screen of yeast lifespan reduction project, restrictive growth control (AID 706;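 active = growth inhibition above a set limit, 3 SD over mean compound inhibition, in both replicates, cut at about 43% in these data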;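 also: modified DeaD lifespan yeast strain shifted to restrictive glucose medium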); conditions: OD615, 48 h, at 10 µM, stronger effect = higher value
In short: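 Assay system: engineered S. cerevisiae DeaD strain; Buffer or medium: CSMM-D glucose medium; Dosing: 10 µM compound, 0.25% DMSO; Times: cell pre-growth 4 h, compound exposure 48 h, 30 °C; Detection: absorbance (optical density) measured at 615 nm.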

[3] = viability gain of MRP-1-high H69AR cells under doxorubicin, pilot screen, MRP-1 activator project, CellTiter-Glo, duplicate (AID 807;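 active = viability increase at or above a cutoff of the median across tested compounds plus 3 SD, cut at about 8.5% in these data, passing the limit was not always enough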;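 also: compound pretreatment 18-22 h then 72 h combined with doxorubicin; 0% = doxorubicin alone and 100% = vehicle without doxorubicin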); conditions: H69AR viability with doxorubicin, CellTiter-Glo luminescence; at 10 µM; stronger effect = higher value
[4] = growth suppression of beta-catenin knockout HCT116, pilot screen, human colon tumor cells (AID 823;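 active = cell viability at or below a set limit in both duplicate runs, the limit being the all-compound median minus 4 SD, cut at about 23% in these data, passing the limit was not always enough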;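 also: 0% = wells killed by 20 µM Hyamine and 100% = untreated DMSO cell wells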); conditions: CellTiter-Glo, 60 h, at 10 µM, stronger effect = lower value
[5] = growth suppression of PTEN-deleted HCT116, pilot screen, cell-based, HCT116 clonal line, CellTiter-Glo (AID 824;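 active = viability at or below 27.92% in each of two runs, the all-compound median minus 4 SD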;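 also: 0% = 20 µM Hyamine control and 100% = vehicle cell control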); conditions: 60 h, at 10 µM, stronger effect = lower value
[6] = inhibitors of the yeast RAM network, pilot screen, dse1pr::URA3 reporter, 5-FOA selection (AID 869;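 active = inhibition over a set limit, the all-compound mean plus 3 SD, in both replicate runs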;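 also: 0% = DMSO wells with no growth and 100% = 10 µM 1-NA-PP1 with full growth; RAM network block rescues cells from 5-FOA so hits raise OD615 growth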); conditions: S. cerevisiae dse1pr::URA3 5-FOA growth, OD615, 2 d; at 10 µM; stronger effect = higher value; strain carries analog-sensitive mutant Cbk1 kinase
[7] = RAM signaling pathway blockade in yeast – S. cerevisiae, Pdr1DBD-CYC8 efflux-inhibited sensitized strain, primary screen (AID 1298);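 also: 0% = DMSO untreated cells without growth and 100% = 10 µM 1-NA-PP1 full growth; higher means more yeast growth rescued from 5-FOA killing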; conditions: S. cerevisiae cbk1-as DSE1-URA3 strain, 5-FOA growth OD615, 2 d; at 50 µM; stronger effect = higher value

CCCC(NS(=O)(=O)c1ccc(OC)cc1)C(=O)O (stereo unspecified)
inactive: growth inhibition [1] -8.86% | growth inhibition [2] -7.75% | viability increase [3] -1.16% | viability [4] 90.1% | viability [5] 95.4% | inhibition [6] 1.29% | RAM network inhibition [7] 3.19%

COC(=O)c1ccc(NC(=O)CSc2nnc(-c3ccncc3)n2N)cc1
inactive: growth inhibition [1] -4.88% | growth inhibition [2] -14.8% | viability increase [3] -1.74% | viability [4] 95.7% | viability [5] 97.4% | inhibition [6] 0.805% | RAM network inhibition [7] 0.26%

N#Cc1nc(-c2ccccc2F)oc1NCCN1CCOCC1
inactive: growth inhibition [1] -19.2% | growth inhibition [2] -36.8% | viability increase [3] -1.89% | viability [4] 104% | viability [5] 95% | inhibition [6] 1.17% | RAM network inhibition [7] 0.32%

O=C(c1cc(-c2cccs2)on1)N1CCCc2ccccc21
inactive: growth inhibition [1] -2.66% | growth inhibition [2] -4.53% | viability increase [3] -3.09% | viability [4] 103% | viability [5] 103% | inhibition [6] 2.58% | RAM network inhibition [7] -0.52%

COc1ccc(C2C(C(=O)N3CCCCC3)CCC(=O)N2c2cc(OC)c(OC)c(OC)c2)cc1 (stereo unspecified)
inactive: growth inhibition [1] -15% | growth inhibition [2] -5.94% | viability increase [3] -7.12% | viability [4] 100% | viability [5] 89% | inhibition [6] 0.98% | RAM network inhibition [7] 5.22%

Cc1cc(SCC(=O)OCC(=O)N2CCN(C(=O)c3ccco3)CC2)c(C)cc1Br
inactive: growth inhibition [1] -2.27% | growth inhibition [2] 4.81% | viability increase [3] -2.19% | viability [4] 91.4% | viability [5] 98.2% | inhibition [6] 0.31% | RAM network inhibition [7] 0.4%

CCN1CCN(CC(=O)Nc2ccccc2)C(=O)C1=O
inactive: growth inhibition [1] -2.23% | growth inhibition [2] 9.12% | viability increase [3] 0.2% | viability [4] 103% | viability [5] 107% | inhibition [6] 1.19% | RAM network inhibition [7] -0.21%

O=C(O)c1cccc(NS(=O)(=O)c2cccc3cccnc23)c1
inactive: growth inhibition [1] -3.04% | growth inhibition [2] -3.79% | viability increase [3] 0.96% | viability [4] 103% | viability [5] 99.8% | inhibition [6] 0.655% | RAM network inhibition [7] 4.37%

O=C(O)CCC(=O)N1CCc2cc(S(=O)(=O)N3CC=C(c4ccccc4)CC3)ccc21
inactive: growth inhibition [1] 5.99% | growth inhibition [2] 4.92% | viability increase [3] -2.14% | viability [4] 104% | viability [5] 93.9% | inhibition [6] 3.79% | RAM network inhibition [7] 7.9%

Cn1c(Cn2c(=O)sc3ccccc32)nnc1SCc1ccccc1F
inactive: growth inhibition [1] -4.61% | growth inhibition [2] 5.46% | viability increase [3] -0.13% | viability [4] 96.6% | viability [5] 97.4% | inhibition [6] 2.95% | RAM network inhibition [7] 5.27%

COc1ccc(OC)c(-c2nnc(NC(=O)C(C)Sc3nncn3C)s2)c1 (stereo unspecified)
inactive: growth inhibition [1] -1.32% | growth inhibition [2] 23.7% | viability increase [3] -4.48% | viability [4] 106% | viability [5] 95.5% | inhibition [6] 0.65% | RAM network inhibition [7] 0.37%

Cc1oc(-c2cccs2)nc1CS(=O)CC(=O)NCCCN1CC(C)CC(C)C1 (stereo unspecified)
inactive: growth inhibition [1] -8.47% | growth inhibition [2] -12.7% | viability increase [3] -1.75% | viability [4] 93.9% | viability [5] 92.4% | inhibition [6] 2.27% | RAM network inhibition [7] 3.39%

O=C(Nc1ccccc1C(=O)NC(Cc1c[nH]c2ccccc12)C(=O)O)c1ccco1 (stereo unspecified)
inactive: growth inhibition [1] -11% | growth inhibition [2] -11.3% | viability increase [3] -2.96% | viability [4] 102% | viability [5] 97.1% | inhibition [6] 0.95% | RAM network inhibition [7] 2.94%

O=C(Nc1cccnc1)c1ccccc1F
inactive: growth inhibition [1] -7.93% | growth inhibition [2] 4.54% | viability increase [3] -0.03% | viability [4] 103% | viability [5] 103% | inhibition [6] 0.88% | RAM network inhibition [7] 2.95%

CCC(c1ccccc1)c1nc(-c2ccccn2)no1 (stereo unspecified)
inactive: growth inhibition [1] -3.45% | growth inhibition [2] -5.84% | viability increase [3] 1.44% | viability [4] 91.8% | viability [5] 97.8% | inhibition [6] 0.495% | RAM network inhibition [7] 3.77%

O=C1CC(c2ccccc2)C(C(=O)O)N1 (stereo unspecified)
inactive: growth inhibition [1] -0.84% | growth inhibition [2] -18.1% | viability increase [3] 1.77% | viability [4] 99.2% | viability [5] 102% | inhibition [6] 2.74% | RAM network inhibition [7] 0.37%

CCCc1cc(C(=O)Nc2ccc(C)cc2)no1
inactive: growth inhibition [1] -3.58% | growth inhibition [2] -5.4% | viability increase [3] -0.63% | viability [4] 101% | viability [5] 97.6% | inhibition [6] 1.32% | RAM network inhibition [7] 1.86%

O=C(CCS(=O)(=O)c1ccccc1)Nc1nccs1
inactive: growth inhibition [1] -13.9% | growth inhibition [2] -10.5% | viability increase [3] -8.48% | viability [4] 62.2% | viability [5] 72.7% | inhibition [6] 1.48% | RAM network inhibition [7] 5.64%
